# Assay: Toxicity liver stage against HepG2, at 10uM
# Assay type: cell-based
# Set-up: test concentration 10 uM, cell line HepG2-A16-CD81EGFP
# Conditions: human, HepG2-A16-CD81EGFP cells; read-out: INHIBITION
# Outline: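 Uninfected HepG2-A16-CD81EGFP cells, 3 × 10^3 per well, 1536-well, plated on prespotted compound at 10 μM final, parasite-free screening media added to match infected plates; puromycin 10 μM positive, DMSO 0.5% negative; run in parallel with 48 h PbLuc assay at 37 °C, 5% CO2; viability by CellTiter-Glo luminescence, normalized to controls.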
row,SMILES,cytotoxicity at 10 µM
1,Cc1cc(CN(C)C(=O)c2ccc(F)cc2Br)no1,0.864%
2,CCc1nc(CN(C)C(=O)c2cc(CN(CC)CC)c(CC)o2)no1,0.9%
3,CC(C)(C)C(=O)N1CCN(Cn2nccc2-c2cccnc2)CC1,8.27%
4,O=C(CS(=O)(=O)Cc1csc(-c2ccc(F)cc2)n1)NCC1CC1,-3.06%
5,CC(C)N(C)C(=O)C1=NOC2(CCN(C(=O)c3cccn3C)C2)C1 (stereo not drawn),-122%
6,Cc1cc(C2CCCN(C(=O)c3c(C)noc3C)C2)n[nH]1 (stereo not drawn),-6.63%
7,CCN1CCC(CNC(=O)NCc2cc(-c3ccc(C)cc3)no2)C1 (stereo not drawn),-12.3%
8,O=C(NCc1ccco1)[C@@H]1CCO[C@@H]2CCN(C3CCOCC3)C[C@H]21,-74.9%
9,O=C(c1ccc(-n2cnnc2)cc1Cl)N1CCCC2(CCNC2)C1 (stereo not drawn),-5.32%
10,CN(C)c1nc(CNC(=O)NC2CCc3ccccc32)cs1 (stereo not drawn),-3.41%
11,COC1COC2(CCN(Cc3cccc(C#N)c3)CC2)C1 (stereo not drawn),-1.75%
12,COC(=O)c1cccn1C1CCN(C(=O)c2cc(F)ccc2F)CC1,-9.62%
13,Cc1cc(N2CCCCC2)c(C#N)c(C)n1,-6.16%
14,O=C(c1cnccn1)N1CCCC(C2=Nc3ccccc3S(=O)(=O)N2)C1 (stereo not drawn),-0.055%
15,O=C1CC(c2ccncc2)c2c(c(C(=O)O)cn2-c2ccccc2)N1 (stereo not drawn),-3.7%
16,CNC(=O)c1sc2ncccc2c1C1CCN(C(=O)CCOC)C1 (stereo not drawn),6.42%
17,COc1ccccc1OCC(=O)NS(=O)(=O)c1cccnc1,-4.69%
18,CCc1cc(N(C)Cc2nonc2C)nc(N(C)C)n1,-6.32%
19,Cc1nc(Cn2c3c(ccc2=O)CCN(CC2CCC2)CC3)cs1,5.1%
20,CCCc1cc(C(=O)N2CCC3(CCCN(CCO)C3=O)C2)cs1 (stereo not drawn),-144%
21,Cc1nn(C)c(C)c1CN(CCO)C(=O)C1COc2ccccc2C1 (stereo not drawn),-8.07%
22,Cc1cccc(C)c1OCC(C)Nc1nc(N)nc2c1CCNC2 (stereo not drawn),5.75%

row,SMILES,cytotoxicity at 10 µM
1,CN(C)S(=O)(=O)c1ccc(CSCC(=O)NC(C)(C)C)o1,-1.82%
2,CO[C@@H]1CN(Cc2scnc2C)[C@@H]2CCCO[C@@H]21,-6.34%
3,CC(NC(=O)OC(C)(C)C)c1nnc(S(=O)(=O)Cc2ccccc2Cl)o1 (stereo not drawn),0.935%
4,Cc1cc(CN(C)C2CCCN(Cc3noc(C)n3)C2)on1 (stereo not drawn),-5.85%
5,COc1cc(Cl)c(CN2CCC(C(N)=O)C2)cc1Cl (stereo not drawn),-2.4%
6,CCc1nccn1C1CCCN(C(=O)c2c(C)nsc2NC)C1 (stereo not drawn),-5.86%
7,O=C1[C@H]2CN(Cc3cccs3)C[C@H]2CN1c1cncnc1,-13.8%
8,COc1nc2c(cc1C(=O)NCCc1nc3ccccc3s1)CCC2,5.79%
9,CNc1ncc(CN2CCC(c3nnsc3S(C)(=O)=O)CC2)cn1,-0.085%
10,O=c1[nH]cnc2[nH]c(N3CCOCC3)nc12,2.9%
11,O=C(c1cnco1)N1CCCC(Cc2nccs2)C1 (stereo not drawn),4.84%
12,N#CCCN(CCC#N)C(=O)c1cccc(N2CCNC2=O)c1,-18.7%
13,NC(=O)C1CCCN1C1CCN(C(=O)c2ccc3c(c2)OCO3)CC1 (stereo not drawn),1.59%
14,Cc1nc(COC[C@@H]2CC[C@H]3[C@H](CCN3C(=O)C3CC3)O2)cs1,-73.9%
15,Cc1ccc(C(=O)N2CCC3(CC2)CC(N2CCOCC2)C3)cc1,1.93%
16,Cc1noc(C)c1CN1CCC(N(C)Cc2noc(C(C)C)n2)C1 (stereo not drawn),-6.37%
17,CCc1c(C)nc2cc(C3CCN(CCc4ccccc4)C3)nn2c1O (stereo not drawn),-20.1%
18,Cc1cncc(C2CCCN(Cc3ccncc3)C2)n1 (stereo not drawn),-9.8%
19,CC(NCc1ccccc1CN1CCCC1=O)c1ccc(C#N)cc1 (stereo not drawn),3.09%
20,CCNc1ncc(C(=O)NC2CCc3ccccc3C2)cn1 (stereo not drawn),82.6%
21,Cc1ccc(C(=O)Nc2cn[nH]c2)cc1C,0.762%
22,O=C(Nc1ccccc1)[C@H]1C[C@H]2CN(S(=O)(=O)C3CC3)C[C@@H]1O2,4.44%

row,SMILES,cytotoxicity at 10 µM
1,CCc1[nH]ncc1C(=O)N1CCCC(n2cncn2)C1 (stereo not drawn),-18.9%
2,Cn1nccc1NC(=O)c1cccc(CN2C[C@H]3CC[C@@H](C2)N3)c1,6.56%
3,CN(C)c1ccc(C(=O)N2CCN(Cc3cscn3)CC2)cc1F,-11.7%
4,CCC(O)CNc1ccc(-c2nc(CC(C)C)no2)cn1 (stereo not drawn),-6.19%
5,Cc1cc(N(C)Cc2ncc[nH]2)nc(-c2cccnc2)n1,4.37%
6,CC(C)C(C(=O)N1CCCN(Cc2cnn(C)c2)CC1)n1cncn1 (stereo not drawn),-4.52%
7,O=C(NC[C@]12COC[C@H]1CN(Cc1ccncc1)C2)c1ccno1,-72.1%
8,Cc1cc(N)nc(SC2CCN(c3ccccc3)C2=O)n1 (stereo not drawn),-0.572%
9,O=C(N[C@@H]1CN(c2ncccn2)C[C@@H]2CCCO[C@@H]21)c1cnccn1,0.199%
10,Cc1cc(S(C)(=O)=O)c(C)c(S(=O)(=O)NCC2CCC2)c1,16.3%
11,Cc1cccc(CN2CCC3(CCN(c4cccnc4)C3=O)C2)n1 (stereo not drawn),-1.63%
12,Cc1cnn(CC2CCCN2CC(=O)N(C)Cc2ccco2)c1 (stereo not drawn),10.8%
13,CCc1nc(C)c([C@H]2CN(C)C[C@@H]2C(=O)Nc2ccccc2F)[nH]1,2.16%
14,Cc1cnn(CC2CCCN2C(=O)c2cn(-c3ccccc3)nc2C)c1 (stereo not drawn),-9.39%
15,CNC(=O)[C@@H]1COC[C@H]2CN(C(=O)c3cccc(OC)c3)C[C@H]21,12.2%
16,CC(O)CN1CCN(C(=O)c2cccn2Cc2ccccc2)CC1 (stereo not drawn),-8.87%
17,CCN1C[C@@H]2CN(C(=O)c3cccn3C)C[C@@H]2C1=O,-96.1%
18,Cc1nc(C2CCCN2C(=O)COCCOc2ccccc2)no1 (stereo not drawn),-5.82%
19,CNC(=O)c1cnc2n1CCN(C(=O)Cc1ccccn1)C2,6.68%
20,O=C(O)[C@]12CCCN(Cc3ccoc3)C[C@H]1CN(c1ncccn1)C2,7.37%
21,CC(=O)Nc1cccc(CN2CCN(C3=NCC(C)(C)S3)CC2)c1,0.955%
22,COc1ccc(CNc2c(N3CCN(C(C)=O)CC3)c(=O)c2=O)cc1,-2.36%

row,SMILES,cytotoxicity at 10 µM
1,COC(=O)N1CCN(C(=O)c2ccc(C)c(N3CCNC3=O)c2)CC1,3.76%
2,CCOc1ccc(N2CCCN=C2NC(=O)c2cccc(Cl)c2)cc1,-10.1%
3,CC1C(=O)Nc2cccnc2N1S(=O)(=O)c1cc(F)cc(F)c1 (stereo not drawn),-5.26%
4,CC(O)c1cn(CC2CCN(C(=O)CN(C)C(C)C)CC2)nn1 (stereo not drawn),-1.58%
5,O=C(Nc1cc(C(F)(F)F)c[nH]c1=O)N1CCSCC1,-5.1%
6,CC(=O)Cn1cc(C#N)c(=O)c2cc(Br)ccc21,-7.06%
7,O=C(CCN1CCOC(Cn2cccn2)C1)NC1CCCC1 (stereo not drawn),4.98%
8,CCN1C(=O)COC[C@@H]1[C@H](O)c1ccc(NC(=O)COC)cc1,1.73%
9,Cc1cccc(CS(=O)(=O)NCc2nn(C)c3c2CCCC3)c1,2.37%
10,O=C(c1cccs1)N1CCC2(CC1)CN(c1cncnc1)C(=O)CO2,-67.7%
11,COCCN1CCN(C(=O)N2CCCC2)Cc2ccc(C)nc21,-65.5%
12,O=c1[nH]c(-c2ccncc2)nc2c1CCN(S(=O)(=O)N1CCCC1)C2,6.04%
13,CCC(=O)Nc1ncn(Cc2cccnc2)n1,-11.3%
14,Cc1cc(C)n(CC2CN(Cc3cscn3)CCO2)n1 (stereo not drawn),-2.68%
15,Cc1cccc(CCNC(=O)CCS(=O)(=O)C2CCCC2)c1,9.27%
16,Cc1cc(OCC(=O)N2CCCC(c3nc(C)c(C)s3)C2)no1 (stereo not drawn),-16.4%
17,CN(Cc1nccn1C)S(=O)(=O)Cc1cccc(C#N)c1,4.16%
18,Cc1cn2nc(N3CCCC3Cn3nc(C)nc3C)sc2n1 (stereo not drawn),-14.6%
19,CN(C)CCN1CCC2(CCN(C(=O)c3cccc(F)c3)CC2)C1=O,-6.19%
20,COc1cc(C)cc(-c2nc3c([nH]2)CCNC3)c1OC,4.46%
21,O=C(c1ccco1)N1CCCC(c2cc(C(F)(F)F)n3ncnc3n2)C1 (stereo not drawn),-3.55%
22,COCCN1CCC(Cc2cncc(-c3ccc(C(=O)O)cc3)n2)CC1,-27.6%

row,SMILES,cytotoxicity at 10 µM
1,CCCn1ccnc1-c1cccc(NC(=O)C2CCCOC2)c1 (stereo not drawn),-2.43%
2,COCCN(C)C[C@@H]1CN(C(=O)c2ccc(OC)c(F)c2)C[C@@H]1CO,2.87%
3,Cc1nn(C)c(Cl)c1C1CCCN1C(=O)c1ccnc(N(C)C)c1 (stereo not drawn),-6.73%
4,CC(=O)c1cccc(NC(=O)Cn2cc(-c3ccccc3)ncc2=O)c1,-2.45%
5,Cc1nnc(CN(C)CCc2nc(-c3cccc(Cl)c3)no2)n1C,2.53%
6,COC(=O)c1ccc(C2SC(C)=Nc3c2c(=O)[nH]n3C2CCCC2)cc1 (stereo not drawn),6.84%
7,CC(C)NC(=O)[C@H]1CCS(=O)(=O)[C@@H]2CN(c3ncc(F)cn3)C[C@H]12,-136%
8,CC(c1ccccn1)N(C)C(=O)CN1CCN(c2ccccn2)CC1 (stereo not drawn),5.1%
9,CC1CCCN(CCCNC(=O)Cc2csc(-c3ccoc3)n2)C1 (stereo not drawn),3.39%
10,N#Cc1ccc(CNC(=O)C2=NN(c3ccccc3)C(=O)CN2)cc1,-1.8%
11,Cc1ccc(CCNC(=O)N2CCC(Cc3cnn(C)c3)C2)cn1 (stereo not drawn),3.71%
12,CCNC(=O)COc1ccccc1N1CCCC(C)C1 (stereo not drawn),8.06%
13,Cc1nc(-c2ccccc2)sc1CNC1CCc2ncnn2C1 (stereo not drawn),-4.07%
14,CCC[C@H]1CN(Cc2nccn2C)C[C@@H]1NC(=O)C1(COC)CCC1,-3.7%
15,CC(C)(C)CN[C@@H]1CO[C@H](CNC(=O)c2ccncc2)[C@H]1O,-2.5%
16,Cc1cccc(CN2CC[C@H]3[C@H]2CCN3C(=O)c2cnn(C)c2)n1,14.4%
17,CN(CC1CCN(CCO)CC1)CC(O)c1ccc(F)cc1F (stereo not drawn),-59.3%
18,c1ccc(-c2nccc(CNCC3CCCN3c3cccnn3)n2)cc1 (stereo not drawn),-1.17%
19,CN(CC1(C)COC1)C(=O)c1cc(-c2ccnn2C)nc2ccccc12,6.57%
20,NC(=O)c1ccc(NC(=O)c2ccncc2Cl)cn1,8.29%
